# Laboratory results published in ChEMBL document CHEMBL4673248, “Discovery and Characterization of BAY 1214784, an Orally Available Spiroindoline Derivative Acting as a Potent and Selective Antagonist of the Human Gonadotropin-Releasing Hormone Receptor as Proven in a First-In-Human Study in Postmenopausal Women” (J Med Chem, 2020).
# pIC50: −log10 of the molar value.
# Key:
# [1] = target: T1, Gonadotropin-releasing hormone receptor (Rattus norvegicus, UniProt P30969); experiment: Antagonist activity at rat GnRH receptor expressed in CHO-K1 cells assessed as inhibition of LHRH-induced response preincubated for 20 mins followed by LHRH addition and measured after 60 mins by TR-FRET assay; assay type: cell-based
# T1 sequence (P30969 whole entry): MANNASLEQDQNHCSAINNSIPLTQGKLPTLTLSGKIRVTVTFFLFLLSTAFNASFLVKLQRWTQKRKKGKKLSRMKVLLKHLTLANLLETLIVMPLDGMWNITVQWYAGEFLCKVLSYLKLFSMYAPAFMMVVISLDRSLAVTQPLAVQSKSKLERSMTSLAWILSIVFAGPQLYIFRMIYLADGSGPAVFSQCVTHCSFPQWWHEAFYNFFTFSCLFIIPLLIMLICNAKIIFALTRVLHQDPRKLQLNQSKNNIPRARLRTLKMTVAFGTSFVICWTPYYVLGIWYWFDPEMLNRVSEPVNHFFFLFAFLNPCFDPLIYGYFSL
# Outline: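 Frozen rat-receptor cells: thawed, seeded overnight in serum-containing Ham's F12, Accutase-harvested, resuspended in serum-free medium with IP1-d2, 1 h at 37 °C. 1.0 × 10^4 cells/well, 20 min compound preincubation at rt, then 1× EC80 LHRH or buserelin in HEPES stimulation buffer pH 7.4 for 60 min at 37 °C. Tb-anti-IP1 lysis (1:38), HTRF read 60 min later.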
# [2] = Aqueous solubility of compound at pH 6.5 incubated for 24 hrs under shaking condition by HPLC-MS/MS analysis; assay type: physicochemical; details: aqueous solution
# Outline: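 Compound from 1 mM DMSO solution, pH 6.5 buffer added, shaken 24 h at rt. Filtered, dissolved compound quantified by HPLC-MS/MS.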
# [3] = target: Voltage-gated inwardly rectifying potassium channel KCNH2 (Homo sapiens, UniProt Q12809); experiment: Inhibition of human ERG expressed in HEK293 cells assessed as reduction in channel inward tail current by whole cell voltage clamp assay; assay type: cell-based
# [4] = target: T2, Gonadotropin-releasing hormone receptor (Homo sapiens, UniProt P30968); experiment: Antagonist activity at human GnRH receptor expressed in CHO-K1 cells assessed as inhibition of LHRH-induced response preincubated for 20 mins followed by LHRH addition and measured after 60 mins by TR-FRET assay; assay type: cell-based; details: cho-k1
# T2 sequence (P30968 whole entry): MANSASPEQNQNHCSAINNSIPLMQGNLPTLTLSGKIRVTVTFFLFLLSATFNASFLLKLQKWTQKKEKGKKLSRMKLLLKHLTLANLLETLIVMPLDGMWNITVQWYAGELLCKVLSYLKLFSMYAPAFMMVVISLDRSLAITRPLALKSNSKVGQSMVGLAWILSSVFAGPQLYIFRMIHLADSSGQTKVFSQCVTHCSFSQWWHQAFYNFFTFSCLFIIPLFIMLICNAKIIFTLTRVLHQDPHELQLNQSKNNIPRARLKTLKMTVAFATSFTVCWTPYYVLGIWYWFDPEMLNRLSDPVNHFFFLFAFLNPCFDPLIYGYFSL
# Rattus norvegicus = experiment: Suppression of ovariectomized-induced increase in plasma luteinizing hormone level in Wistar Han rat at 30 mg/kg, ip measured after 1 hr relative to control; assay type: functional
# Outline: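 Ovariectomized rats given a single intraperitoneal injection at 30 mg/kg. Plasma LH measured 1 h later and compared with vehicle-treated animals.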
# [5] = target: T2, Gonadotropin-releasing hormone receptor; experiment: Antagonist activity at human GnRH receptor expressed in CHO-K1 cells assessed as inhibition of buserelin-induced response preincubated for 20 mins followed by buserelin addition and measured after 60 mins by TR-FRET assay; assay type: cell-based; details: cho-k1
# [6] = Oral bioavailability in Wistar rat at 2 mg/kg by LC-MS/MS analysis; assay type: ADME, organism-based; details: in vivo
# [7] = Lipophilicity, log D of the compound in pH 7.5 MeCN/H2O solution by reversed-phase HPLC analysis; assay type: physicochemical
# Outline: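 Indirect reversed-phase HPLC at pH 7.5, calibrated with n-alkan-2-ones C3–C16. Compounds applied as 0.67 mM DMSO stocks in MeCN/H2O (1:1).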
# Chain of Voltage-gated inwardly rectifying potassium channel KCNH2 (Q12809 whole entry): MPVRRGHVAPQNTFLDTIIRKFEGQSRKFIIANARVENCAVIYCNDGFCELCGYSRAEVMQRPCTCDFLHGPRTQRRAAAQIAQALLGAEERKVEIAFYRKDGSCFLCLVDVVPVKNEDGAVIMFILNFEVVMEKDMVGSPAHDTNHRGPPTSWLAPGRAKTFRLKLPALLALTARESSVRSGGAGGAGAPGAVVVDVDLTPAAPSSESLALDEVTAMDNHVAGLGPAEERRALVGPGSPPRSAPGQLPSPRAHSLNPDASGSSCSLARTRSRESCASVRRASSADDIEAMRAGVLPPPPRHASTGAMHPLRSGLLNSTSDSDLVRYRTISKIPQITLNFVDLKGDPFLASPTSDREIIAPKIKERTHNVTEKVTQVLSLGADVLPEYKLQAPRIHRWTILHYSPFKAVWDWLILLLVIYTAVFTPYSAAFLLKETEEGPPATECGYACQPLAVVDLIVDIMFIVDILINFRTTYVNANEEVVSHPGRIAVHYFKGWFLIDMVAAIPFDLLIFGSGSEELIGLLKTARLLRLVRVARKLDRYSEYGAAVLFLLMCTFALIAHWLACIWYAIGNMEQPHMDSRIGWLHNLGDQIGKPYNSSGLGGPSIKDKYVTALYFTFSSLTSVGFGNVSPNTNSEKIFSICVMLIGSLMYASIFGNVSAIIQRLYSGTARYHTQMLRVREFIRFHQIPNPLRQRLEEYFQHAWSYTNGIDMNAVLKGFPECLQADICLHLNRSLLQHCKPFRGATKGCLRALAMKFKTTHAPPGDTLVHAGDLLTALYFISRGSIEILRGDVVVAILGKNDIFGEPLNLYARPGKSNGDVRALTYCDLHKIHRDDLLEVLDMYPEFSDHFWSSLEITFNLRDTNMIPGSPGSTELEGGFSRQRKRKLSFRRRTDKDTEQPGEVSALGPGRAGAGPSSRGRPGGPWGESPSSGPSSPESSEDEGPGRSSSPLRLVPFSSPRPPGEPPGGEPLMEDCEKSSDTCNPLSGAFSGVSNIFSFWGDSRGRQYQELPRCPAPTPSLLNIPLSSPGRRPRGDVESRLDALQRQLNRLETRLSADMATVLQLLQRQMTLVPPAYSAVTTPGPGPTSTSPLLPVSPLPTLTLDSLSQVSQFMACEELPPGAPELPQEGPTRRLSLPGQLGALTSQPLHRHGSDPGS
smiles,measurement,setting,value
CC1N(S(=O)(=O)c2ccc(F)cc2)c2ccc(C(=O)NCc3ccccc3Cl)cc2C12CCNCC2 (stereo in doubt; 3a),pIC50,[1],7.57
same,solubility at 24 h,[2],271 µg/mL
same,pIC50,[3],5.96
same,pIC50,[4],7.00
same,Activity,Rattus norvegicus,74%
same,pIC50,[5],6.76
same,bioavailability,[6],< 2%
same,chromatographic logD,[7],2.8
